{"source": "ChEMBL document CHEMBL3112425", "about": "“Design, synthesis, and structure-activity relationship studies of a potent PACE4 inhibitor” (J Med Chem, 2014)", "key": {"PC-3 [1]": {"system": "PC-3", "assay": "Cytotoxicity against human PC3 cells after 72 hrs by MTT assay", "format": "functional, cell-based", "conditions": "PC-3, 72 h", "outline": "(§1)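 Prostate cancer cells were kept in RPMI 1640 at 37 °C, 5% CO2, with 5% FBS for DU145 and 10% FBS for LNCaP and PC3. After 24 h, medium was changed and peptides added at various concentrations, up to 350 μM. Viability was read by MTT after 72 h treatment. IC50 from dose–response curves, triplicate, mean ± SEM.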"}, "LNCaP [2]": {"system": "LNCaP", "assay": "Cytotoxicity against human LNCAP cells after 72 hrs by MTT assay", "format": "functional, cell-based", "outline": "as §1"}, "DU-145": {"system": "DU-145", "assay": "Cytotoxicity against human DU145 cells after 72 hrs by MTT assay", "format": "functional, cell-based", "conditions": "DU-145, 72 h", "outline": "as §1"}, "[3]": {"assay": "Acute toxicity in human DU145 cells assessed as cell death/lysis at 100 uM after 4 hrs by LDH assay", "format": "cell-based, DU-145", "conditions": "read-out: INH", "outline": "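DU145 cells (RPMI 1640, 5% FBS, 37 °C, 5% CO2) plated; 24 h later peptides added at 100 μM. After 4 h, release of lactate dehydrogenase into the medium was quantified enzymatically with a commercial LDH cytotoxicity kit as the measure of acute membrane damage/lysis.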"}, "PC-3 [4]": {"system": "PC-3", "assay": "Cytotoxicity against human PC3 cells up to 350 uM after 72 hrs by MTT assay", "format": "functional", "outline": "as §1"}, "[5]": {"assay": "Half life in CD-1 mouse plasma at 0.5 ug/uL by RP-HPLC analysis", "format": "ADME, cell-free", "outline": "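Peptides at 0.5 μg/μL were incubated at 37 °C in heparinized plasma pooled from mixed-sex CD1 mice. At each time point the reaction was stopped with 1 M guanidinium-HCl, then acetonitrile, and proteins were spun out. Supernatant peptide AUC (RP-HPLC) was compared with non-incubated samples. Half-life came from a one-phase decay fit. Run ≥3 times, duplicate per time point.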"}, "Furin": {"molecular_target": "Furin (Homo sapiens, UniProt P09958)", "sequence (P09958 whole entry)": "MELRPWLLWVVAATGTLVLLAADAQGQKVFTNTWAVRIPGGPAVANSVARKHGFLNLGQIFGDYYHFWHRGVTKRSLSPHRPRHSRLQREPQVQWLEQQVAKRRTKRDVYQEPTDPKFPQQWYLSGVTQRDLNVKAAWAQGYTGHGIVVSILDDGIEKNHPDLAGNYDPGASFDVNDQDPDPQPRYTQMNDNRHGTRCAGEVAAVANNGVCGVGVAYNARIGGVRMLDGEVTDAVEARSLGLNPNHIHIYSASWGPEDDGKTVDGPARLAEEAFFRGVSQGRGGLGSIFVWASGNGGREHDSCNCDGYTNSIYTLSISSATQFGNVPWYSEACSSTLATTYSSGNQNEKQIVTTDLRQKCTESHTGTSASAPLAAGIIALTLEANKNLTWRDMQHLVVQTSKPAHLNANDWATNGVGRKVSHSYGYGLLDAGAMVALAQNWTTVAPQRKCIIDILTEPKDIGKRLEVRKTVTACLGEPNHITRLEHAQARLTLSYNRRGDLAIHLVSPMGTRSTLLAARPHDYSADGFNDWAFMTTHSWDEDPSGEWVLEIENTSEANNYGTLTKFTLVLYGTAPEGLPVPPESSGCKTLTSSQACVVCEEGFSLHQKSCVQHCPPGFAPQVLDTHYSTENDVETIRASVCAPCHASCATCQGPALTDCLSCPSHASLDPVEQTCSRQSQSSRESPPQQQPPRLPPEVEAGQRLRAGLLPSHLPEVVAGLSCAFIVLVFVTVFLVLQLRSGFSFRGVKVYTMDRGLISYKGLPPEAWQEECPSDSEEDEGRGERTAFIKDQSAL", "assay": "Inhibition of human recombinant furin expressed in drosophila schneider 2 cells using pyroGlu-Arg-Thr-Lys-Arg-AMC as substrate after 1 hr", "outline": "(§2)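 Human enzymes were expressed in Drosophila S2 cells and purified. Fluorogenic pyroGlu-RTKR-AMC was used at fixed concentration with varied inhibitor, 37 °C over 1 h. Buffers: furin, 100 mM Hepes pH 7.5, 1 mM CaCl2, 1 mM β-mercaptoethanol, 1.8 mg/mL BSA; PACE4 and PC7, 20 mM Bis-Tris pH 6.5, 1 mM CaCl2, 1.8 mg/mL BSA; PC2, same buffer at pH 5.7. Ki from IC50 (Cheng–Prusoff), or apparent Ki (Morrison) for tight binders. Triplicate, mean ± SD.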"}, "[6]": {"molecular_target": "T1, Proprotein convertase subtilisin/kexin type 6 (Homo sapiens, UniProt P29122)", "T1 sequence (P29122 whole entry)": "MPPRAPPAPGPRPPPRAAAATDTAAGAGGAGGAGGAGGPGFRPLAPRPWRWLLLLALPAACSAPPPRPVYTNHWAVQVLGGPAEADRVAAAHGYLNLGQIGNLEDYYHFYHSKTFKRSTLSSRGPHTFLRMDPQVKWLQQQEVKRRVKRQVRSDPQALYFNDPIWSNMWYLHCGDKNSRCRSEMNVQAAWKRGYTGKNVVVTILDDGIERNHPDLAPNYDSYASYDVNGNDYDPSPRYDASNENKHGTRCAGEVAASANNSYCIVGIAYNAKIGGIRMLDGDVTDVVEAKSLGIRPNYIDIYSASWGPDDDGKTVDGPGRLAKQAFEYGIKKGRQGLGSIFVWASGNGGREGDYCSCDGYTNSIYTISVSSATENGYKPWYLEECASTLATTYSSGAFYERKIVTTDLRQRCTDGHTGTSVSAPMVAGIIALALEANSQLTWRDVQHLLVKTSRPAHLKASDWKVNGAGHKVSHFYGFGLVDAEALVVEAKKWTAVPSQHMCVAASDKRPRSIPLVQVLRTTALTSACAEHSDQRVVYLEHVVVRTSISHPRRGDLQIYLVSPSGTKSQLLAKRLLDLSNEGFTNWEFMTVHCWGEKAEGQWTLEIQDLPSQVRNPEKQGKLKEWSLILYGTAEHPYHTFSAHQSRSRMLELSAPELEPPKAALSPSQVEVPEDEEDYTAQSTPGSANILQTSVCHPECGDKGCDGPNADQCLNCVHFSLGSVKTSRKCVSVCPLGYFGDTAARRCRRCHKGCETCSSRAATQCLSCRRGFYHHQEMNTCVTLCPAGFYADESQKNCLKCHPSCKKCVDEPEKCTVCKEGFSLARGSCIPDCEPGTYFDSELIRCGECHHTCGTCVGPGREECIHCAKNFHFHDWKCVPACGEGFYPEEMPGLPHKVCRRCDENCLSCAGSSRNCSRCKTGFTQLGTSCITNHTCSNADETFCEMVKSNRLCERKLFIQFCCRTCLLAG", "assay": "Inhibition of human recombinant PACE4 expressed in drosophila schneider 2 cells using pyroGlu-Arg-Thr-Lys-Arg-AMC as substrate after 1 hr", "outline": "as §2"}, "[7]": {"molecular_target": "T2, Neuroendocrine convertase 2 (Homo sapiens, UniProt P16519)", "T2 sequence (P16519 whole entry)": "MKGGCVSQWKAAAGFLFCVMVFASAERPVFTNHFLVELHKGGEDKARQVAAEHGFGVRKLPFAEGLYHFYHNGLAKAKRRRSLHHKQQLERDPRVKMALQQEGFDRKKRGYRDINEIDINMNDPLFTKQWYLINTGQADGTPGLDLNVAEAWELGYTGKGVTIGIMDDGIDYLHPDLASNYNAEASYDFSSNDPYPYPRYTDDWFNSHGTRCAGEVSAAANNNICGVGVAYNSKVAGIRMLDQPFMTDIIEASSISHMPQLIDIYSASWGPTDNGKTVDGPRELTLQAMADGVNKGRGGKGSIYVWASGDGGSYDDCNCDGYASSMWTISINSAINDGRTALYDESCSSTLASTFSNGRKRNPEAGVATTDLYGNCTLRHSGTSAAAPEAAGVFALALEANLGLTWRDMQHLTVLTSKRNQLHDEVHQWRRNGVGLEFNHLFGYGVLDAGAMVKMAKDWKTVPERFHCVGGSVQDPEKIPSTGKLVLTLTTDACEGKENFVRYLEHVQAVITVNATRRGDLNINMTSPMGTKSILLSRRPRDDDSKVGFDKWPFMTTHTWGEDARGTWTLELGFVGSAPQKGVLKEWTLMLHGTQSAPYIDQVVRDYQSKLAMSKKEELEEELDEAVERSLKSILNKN", "assay": "Inhibition of human PC2 expressed in drosophila schneider 2 cells using pyroGlu-Arg-Thr-Lys-Arg-AMC as substrate after 1 hr", "outline": "as §2"}, "[8]": {"molecular_target": "T3, Proprotein convertase subtilisin/kexin type 7 (Homo sapiens, UniProt Q16549)", "T3 sequence (Q16549 whole entry)": "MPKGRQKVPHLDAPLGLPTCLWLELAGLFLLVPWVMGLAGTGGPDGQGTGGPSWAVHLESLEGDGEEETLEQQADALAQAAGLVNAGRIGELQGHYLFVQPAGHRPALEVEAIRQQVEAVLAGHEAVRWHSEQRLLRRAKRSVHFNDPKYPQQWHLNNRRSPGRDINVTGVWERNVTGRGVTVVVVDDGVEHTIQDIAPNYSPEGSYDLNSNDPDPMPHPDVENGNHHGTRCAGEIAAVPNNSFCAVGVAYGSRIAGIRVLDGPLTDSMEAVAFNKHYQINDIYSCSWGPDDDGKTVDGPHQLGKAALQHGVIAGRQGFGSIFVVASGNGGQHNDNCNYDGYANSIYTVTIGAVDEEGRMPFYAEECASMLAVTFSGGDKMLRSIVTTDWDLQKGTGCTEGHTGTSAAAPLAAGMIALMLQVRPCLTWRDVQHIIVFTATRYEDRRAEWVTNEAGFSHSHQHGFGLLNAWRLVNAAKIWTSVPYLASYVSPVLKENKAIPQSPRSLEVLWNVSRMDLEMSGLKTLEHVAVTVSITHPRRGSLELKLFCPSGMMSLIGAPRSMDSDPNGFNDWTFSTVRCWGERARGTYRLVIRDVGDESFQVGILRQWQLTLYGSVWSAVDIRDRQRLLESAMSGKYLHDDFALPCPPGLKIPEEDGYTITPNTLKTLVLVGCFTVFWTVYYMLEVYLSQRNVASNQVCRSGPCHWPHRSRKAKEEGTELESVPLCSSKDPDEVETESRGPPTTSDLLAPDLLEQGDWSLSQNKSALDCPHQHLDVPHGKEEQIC", "assay": "Inhibition of human PC7 expressed in drosophila schneider 2 cells using pyroGlu-Arg-Thr-Lys-Arg-AMC as substrate after 1 hr", "outline": "as §2"}, "Plasma": {"system": "Plasma", "assay": "Drug degradation in CD-1 mouse plasma at 0.5 ug/uL after 30 mins by MALDI-TOF MS analysis", "format": "ADME, cell-free", "conditions": "0.5 h", "outline": "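For fragment mapping, 100 μg peptide was incubated in murine plasma at 37 °C. At each time point, plasma samples were quenched with 3% TFA. Proteins were precipitated with 2 volumes acetonitrile and centrifuged at 17 000g. Supernatants were analyzed by MALDI-TOF MS for C-terminally truncated fragments.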"}, "LNCaP [9]": {"system": "LNCaP", "assay": "Cytotoxicity against human LNCAP cells up to 350 uM after 72 hrs by MTT assay", "format": "functional", "outline": "as §1"}}, "note": "Square brackets hold non-standard residues; d marks the D form. Peptide text beside a SMILES is read from it. * marks the point of attachment. NH(4-amidinobenzyl) = N=C(N)c1ccc(CN*)cc1; X2 = N=C(N)NCCCN(CC(N)=O)N*; Nle = CCCC[C@H](N)C(=O)O"}
{"smiles": "CC(=O)N[C@@H](CC(C)C)C(=O)N[C@@H](CC(C)C)C(=O)N[C@@H](CC(C)C)C(=O)N[C@@H](CC(C)C)C(=O)N[C@@H](CCCNC(=N)N)C(=O)N[C@H](C(=O)N[C@@H](CCCCN)C(=O)NCc1ccc(C(=N)N)cc1)C(C)C", "note": "(Ac-LLLLRVK-{NH(4-amidinobenzyl)})", "values": [{"measurement": "IC50", "setting": "PC-3 [1]", "result": 150, "unit": "µM"}, {"measurement": "IC50", "setting": "LNCaP [2]", "result": 40, "unit": "µM"}, {"measurement": "IC50", "setting": "DU-145", "result": 25, "unit": "µM"}]}
{"smiles": "CC(=O)N[C@@H](CC(C)C)C(=O)N[C@@H](CC(C)C)C(=O)N[C@@H](CC(C)C)C(=O)N[C@@H](CC(C)C)C(=O)N[C@@H](CCCNC(=N)N)C(=O)N[C@H](C(=O)N[C@@H](CCCCN)C(=O)NN(CCCNC(=N)N)CC(N)=O)C(C)C", "note": "(Ac-LLLLRVK-X2)", "values": [{"measurement": "cytotoxicity at 4 h, 100 µM", "setting": "[3]", "result": "< 5", "unit": "%"}, {"measurement": "inhibition (INH)", "setting": "PC-3 [4]", "result": "<50", "unit": "%"}, {"measurement": "IC50", "setting": "LNCaP [2]", "result": 240, "unit": "µM"}, {"measurement": "IC50", "setting": "DU-145", "result": 270, "unit": "µM"}, {"measurement": "half-life at 0.5 ug/uL", "setting": "[5]", "result": 5.6, "unit": "h"}, {"measurement": "Ki", "setting": "Furin", "result": 1.12, "unit": "µM"}, {"measurement": "Ki", "setting": "[6]", "result": 0.4, "unit": "µM"}]}
{"smiles": "CC(=O)N[C@@H](CC(C)C)C(=O)N[C@@H](CC(C)C)C(=O)N[C@@H](CC(C)C)C(=O)N[C@@H](CC(C)C)C(=O)N[C@@H](CCCN=C(N)N)C(=O)N[C@H](C(=O)N[C@@H](CCCCN)C(=O)NCc1ccc(C(=N)N)cc1)C(C)C", "note": "(Ac-LLLLRVK-{NH(4-amidinobenzyl)})", "values": [{"measurement": "cytotoxicity at 4 h, 100 µM", "setting": "[3]", "result": "< 5", "unit": "%"}, {"measurement": "half-life at 0.5 ug/uL", "setting": "[5]", "result": 12, "unit": "h"}, {"measurement": "Ki", "setting": "[7]", "result": 0.00024, "unit": "µM"}, {"measurement": "Ki", "setting": "[8]", "result": 0.0138, "unit": "µM"}, {"measurement": "Ki", "setting": "Furin", "result": 0.0043, "unit": "µM"}, {"measurement": "Ki", "setting": "[6]", "result": 0.0031, "unit": "µM"}, {"measurement": "Stability", "setting": "Plasma", "result": "Unstable"}]}
{"smiles": "CCCC[C@H](NC(=O)[C@H](CC(C)C)NC(=O)[C@H](CC(C)C)NC(C)=O)C(=O)N[C@@H](CC(C)C)C(=O)N[C@@H](CCCNC(=N)N)C(=O)N[C@H](C(=O)N[C@@H](CCCCN)C(=O)N[C@@H](CCCNC(=N)N)C(N)=O)C(C)C", "note": "(Ac-LL[Nle]LRVKR-NH2)", "values": [{"measurement": "cytotoxicity at 4 h, 100 µM", "setting": "[3]", "result": "< 5", "unit": "%"}, {"measurement": "inhibition (INH)", "setting": "PC-3 [4]", "result": "<50", "unit": "%"}, {"measurement": "inhibition (INH)", "setting": "LNCaP [9]", "result": "<50", "unit": "%"}, {"measurement": "IC50", "setting": "DU-145", "result": 190, "unit": "µM"}, {"measurement": "Ki", "setting": "Furin", "result": 1.98, "unit": "µM"}, {"measurement": "Ki", "setting": "[6]", "result": 0.385, "unit": "µM"}]}
